From ChEMBL document CHEMBL1149559, “Synthesis and evaluation of amphiphilic cationic quinine-derived for antibacterial activity against methicillin-resistant Staphylococcus aureus” (Bioorg Med Chem Lett, 2007)
In brackets after ≈: the same amount, converted by molar mass. Activity calls are given as the source filed them. The rule behind the calls is not given here.

Legend:
Staphylococcus aureus [1] = experiment: Antibacterial activity against methicillin-resistant Staphylococcus aureus CMAH 0430 by disk diffusion method; format: functional
Staphylococcus aureus [2] = experiment: Antibacterial activity against methicillin-resistant Staphylococcus aureus CMAH 0504 at 30 ug/ml by disk diffusion method; format: functional; details: read-out: IZ
Staphylococcus aureus [3] = experiment: Antibacterial activity against Staphylococcus aureus by disk diffusion method; format: functional
Staphylococcus aureus [4] = experiment: Antibacterial activity against methicillin-resistant Staphylococcus aureus CMAH 0515 by disk diffusion method; format: functional
[5] = Toxicity in human erythrocytes assessed as hemolytic activity at 1000 ug/ml after 1 hr; format: cell-based, Erythrocyte; details: read-out: Activity
Method in brief: (§1)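 Human heparinised erythrocytes, PBS-washed, were used at about 1.0 × 10^9 cells/mL and mixed 1:1 with compound (1-2000 µg/mL) for 1 h at 37 °C. After centrifugation, supernatant OD540 was read. PBS set 0% lysis and 0.1% Triton X-100 set 100% lysis. Triplicates, confirmed in three independent experiments.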

[6] = Toxicity in human erythrocytes assessed as hemolytic activity at 250 ug/ml after 1 hr; format: cell-based, Erythrocyte; details: read-out: Activity; method in brief: as §1
[7] = Toxicity in human erythrocytes assessed as hemolytic activity at 2000 ug/ml after 1 hr; format: cell-based, Erythrocyte; details: read-out: Activity; method in brief: as §1
Staphylococcus aureus [8] = experiment: Antibacterial activity against methicillin-resistant Staphylococcus aureus CMAH 0430 by broth microdilution method; format: functional
Method in brief: (§2)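 MIC and MBC by broth microdilution following NCCLS recommendations; values given in µg/mL.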

Staphylococcus aureus [9] = experiment: Antibacterial activity against methicillin-susceptible Staphylococcus aureus ATCC 25923 by broth microdilution method; format: functional; method in brief: as §2
Staphylococcus aureus [10] = experiment: Antibacterial activity against methicillin-resistant Staphylococcus aureus CMAH 0504 by broth microdilution method; format: functional; method in brief: as §2
Micrococcus luteus = experiment: Antibacterial activity against Micrococcus luteus CMCC(B)28001 by broth microdilution method; format: functional; method in brief: as §2
[11] = Toxicity in human erythrocytes assessed as hemolytic activity at 500 ug/ml after 1 hr; format: cell-based, Erythrocyte; details: read-out: Activity; method in brief: as §1
Staphylococcus aureus [12] = experiment: Antibacterial activity against methicillin-resistant Staphylococcus aureus CMAH 0515 by broth microdilution method; format: functional; method in brief: as §2
Bacillus subtilis = experiment: Antibacterial activity against Bacillus subtilis ATCC 6633 by broth microdilution method; format: functional; method in brief: as §2
Staphylococcus aureus [13] = experiment: Antibacterial activity against methicillin-resistant Staphylococcus aureus CMAH 0504 at 10 ug/ml after 20 to 30 mins; format: functional, organism-based
Method in brief: (§3)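 Time-kill assay. Mid-log cultures were diluted in Mueller–Hinton broth to a final inoculum of 3-5 × 10^5 cells/mL and incubated at 30 °C with 5, 10, 15 µg/mL (S. aureus ATCC 25923) or 2.5, 5, 10 µg/mL (MRSA CMAH 0504), alongside a drug-free growth control. Samples were washed, plated on MH agar and incubated 24 h at 30 °C for colony counts. Three independent experiments, each in triplicate.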

Pseudomonas aeruginosa = experiment: Antibacterial activity against Pseudomonas aeruginosa ATCC 27853 by broth microdilution method; format: functional; method in brief: as §2
Staphylococcus aureus [14] = experiment: Antibacterial activity against methicillin-susceptible Staphylococcus aureus ATCC 25923 at 15 ug/ml after 40 mins; format: functional, organism-based; method in brief: as §3
Escherichia coli = experiment: Antibacterial activity against Escherichia coli ATCC 25922 by broth microdilution method; format: functional; method in brief: as §2

SMILES	inhibition zone (IZ) (Staphylococcus aureus [1]) [mm]	zone of inhibition at 30 µg/mL (Staphylococcus aureus [2]) [mm]	inhibition zone (IZ) (Staphylococcus aureus [3]) [mm]	inhibition zone (IZ) (Staphylococcus aureus [4]) [mm]	hemolysis at 1 h, 1000 ug/ml [5] [%]	hemolysis at 1 h, 250 ug/ml [6] [%]	hemolysis at 1 h, 2000 ug/ml [7] [%]	MBC (Staphylococcus aureus [8]) [µg/mL]	MIC (Staphylococcus aureus [8]) [µg/mL]	MBC (Staphylococcus aureus [9]) [µg/mL]	MIC (Staphylococcus aureus [9]) [µg/mL]	MBC (Staphylococcus aureus [10]) [µg/mL]	MIC (Staphylococcus aureus [10]) [µg/mL]	MBC (Micrococcus luteus) [µg/mL]	MIC (Micrococcus luteus) [µg/mL]	hemolysis at 1 h, 500 ug/ml [11] [%]	MBC (Staphylococcus aureus [12]) [µg/mL]	MIC (Staphylococcus aureus [12]) [µg/mL]	MBC (Bacillus subtilis) [µg/mL]	MIC (Bacillus subtilis) [µg/mL]	other results
CN(C)[C@@H]1C(O)=C(C(N)=O)C(=O)[C@@]2(O)C(O)=C3C(=O)c4c(O)cccc4[C@@](C)(O)[C@H]3C[C@@H]12 [TETRACYCLINE]	15	17	14	17																	
C=CC1C[N+]2(CC(=O)c3ccccc3)CCC1CC2[C@H](O)c1ccnc2ccc(OC)cc12.[Br-] (stereo partly specified)					0	0	5	25	12.5	25	12.5	25	12.5	12.5	6.3	0	25	12.5	25	25	
C=CC1C[N+]2(CC(=O)c3ccc(Cl)cc3)CCC1CC2[C@H](O)c1ccnc2ccc(OC)cc12 (stereo partly specified)																					Activity (Staphylococcus aureus [8]): inactive; Activity (Staphylococcus aureus [9]): inactive; Activity (Staphylococcus aureus [10]): inactive; Activity (Staphylococcus aureus [12]): inactive
C=CC1C[N+]2(CC(=O)c3cccc4ccccc34)CCC1CC2[C@H](O)c1ccnc2ccc(OC)cc12.[Br-] (stereo partly specified)	26	23	26	25	17	0	55	1.56	0.39	3.13	1.56	1.56	0.78	3.13	3.13	9	1.56	0.39	6.25	3.13	Activity (Staphylococcus aureus [13]): Active; MIC (Pseudomonas aeruginosa): 100 µg/mL; Activity (Staphylococcus aureus [14]): inactive; MBC (Escherichia coli): 100 µg/mL; MIC (Escherichia coli): 50 µg/mL
C=CC1C[N+]2(CC(=O)c3ccc(Br)cc3)CCC1CC2[C@H](O)c1ccnc2ccc(OC)cc12.[Br-] (stereo partly specified)	23	22	24	22	7	0	25	6.25	3.13	6.25	3.13	12.5	6.25	6.25	6.25	0	6.25	3.13	6.25	3.13	MIC (Pseudomonas aeruginosa): 100 µg/mL; MIC (Escherichia coli): 100 µg/mL
Cc1nnc(SCC2=C(C(=O)O)N3C(=O)[C@@H](NC(=O)Cn4cnnn4)[C@H]3SC2)s1 [CEFAZOLIN]	2		30																		
C=CC1C[N+]2(CC(=O)c3ccc([N+](=O)[O-])cc3)CCC1CC2[C@H](O)c1ccnc2ccc(OC)cc12.[Br-] (stereo partly specified)					0	0	0	50	50	50	25	50	50	50	25	0	50	50	50	25	
C=C[C@H]1CN2CC[C@H]1C[C@H]2[C@H](O)c1ccnc2ccc(OC)cc12																					Activity (Staphylococcus aureus [8]): inactive; Activity (Staphylococcus aureus [9]): inactive; Activity (Staphylococcus aureus [10]): inactive; Activity (Staphylococcus aureus [12]): inactive
C=CC1C[N+]2(CC(=O)c3ccc(OC)cc3)CCC1CC2[C@H](O)c1ccnc2ccc(OC)cc12.[Br-] (stereo partly specified)					0	0	0	50	25	12.5	12.5	50	25	12.5	12.5	0	50	25	25	12.5	
NC[C@H]1O[C@H](O[C@H]2[C@H](O)[C@@H](O[C@H]3O[C@H](CO)[C@@H](O)[C@H](N)[C@H]3O)[C@H](N)C[C@@H]2N)[C@H](O)[C@@H](O)[C@@H]1O [KANAMYCIN]			28							0.78 (≈ 1.61 µM)	0.39 (≈ 0.805 µM)			0.39 (≈ 0.805 µM)	0.39 (≈ 0.805 µM)				6.25 (≈ 12.9 µM)	6.25 (≈ 12.9 µM)	MBC (Escherichia coli): 0.39 µg/mL (≈ 0.805 µM); MIC (Escherichia coli): 0.39 µg/mL (≈ 0.805 µM)
CC1(C)S[C@@H]2[C@H](NC(=O)[C@H](N)c3ccccc3)C(=O)N2[C@H]1C(=O)O [AMPICILLIN]			34							0.78 (≈ 2.23 µM)	0.39 (≈ 1.12 µM)			0.78 (≈ 2.23 µM)	0.39 (≈ 1.12 µM)				0.39 (≈ 1.12 µM)	0.39 (≈ 1.12 µM)	MBC (Escherichia coli): 100 µg/mL (≈ 286 µM); MIC (Escherichia coli): 50 µg/mL (≈ 143 µM)
CCC(=O)O[C@@H]1CC(=O)O[C@H](C)C/C=C/C=C/[C@H](O)[C@H](C)C[C@H](CC=O)[C@H](O[C@@H]2O[C@H](C)[C@@H](O[C@H]3C[C@@](C)(O)[C@@H](OC(=O)CC)[C@H](C)O3)[C@H](N(C)C)[C@H]2O)[C@H]1OC [MIDECAMYCIN]			27																		
O=C(N[C@H](CO)[C@H](O)c1ccc([N+](=O)[O-])cc1)C(Cl)Cl [CHLORAMPHENICOL]	27	26	32	27																	
C=C[C@H]1C[N@@]2CC[C@H]1C[C@H]2[C@H](O)c1ccnc2ccc(OC)cc12 [QUININE]					0	0	0									0					
C[C@H]1COc2c(N3CCN(C)CC3)c(F)cc3c(=O)c(C(=O)O)cn1c23.C[C@H]1COc2c(N3CCN(C)CC3)c(F)cc3c(=O)c(C(=O)O)cn1c23.O [LEVOFLOXACIN]			32																		
CN[C@H](CC(C)C)C(=O)N[C@H]1C(=O)N[C@@H](CC(N)=O)C(=O)N[C@H]2C(=O)N[C@H]3C(=O)N[C@H](C(=O)N[C@H](C(=O)O)c4cc(O)cc(O)c4-c4cc3ccc4O)[C@H](O)c3ccc(c(Cl)c3)Oc3cc2cc(c3O[C@@H]2O[C@H](CO)[C@@H](O)[C@H](O)[C@H]2O[C@H]2C[C@](C)(N)[C@H](O)[C@H](C)O2)Oc2ccc(cc2Cl)[C@H]1O [VANCOMYCIN]	24	22	23	24																	
